Counter-ions that a name gives are not always drawn. Activity calls are given as the source filed them. The rule behind the calls is not given here.
Assays:
[1] = target: T1, Neuronal acetylcholine receptor; alpha4/beta2 (Homo sapiens, UniProt P17787+P43681); experiment: Agonist activity at human alpha4beta2 nACHR expressed in xenopus oocyte assessed as potentiation of acetylcholine-induced current by two electrode voltage clamp assay; type: functional
Outline: (§1)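 Human α4 and β2 cRNA injected into stage IV Xenopus oocytes (50 nL total at 0.2 ng/nL, subunit ratio as appropriate), then incubated 24–72 h at 19 °C. Two-electrode voltage clamp in a vertical flow chamber perfused with ND-96 (pH 7.4) at 20 mL/min. Compound in ND-96 was co-applied with ACh, and the enhancement of current was measured. Concentration–response curves were fit by non-linear regression.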

[2] = target: Neuronal acetylcholine receptor subunit alpha-7 (Homo sapiens, UniProt P36544); experiment: Antagonist activity at human alpha7 nAChR expressed in xenopus oocyte assessed as inhibition of acetylcholine-induced current by two-electrode voltage clamp assay; type: functional
Outline: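 Xenopus stage IV oocytes were injected with human α7 cRNA (50 nL, 0.2 ng/nL) and kept 24–72 h at 19 °C. Recording was by two-electrode voltage clamp with ND-96 perfusion (pH 7.4) at 20 mL/min. Compound dissolved in ND-96 was co-applied with ACh, and inhibition of the ACh response was read. Concentration–response data were fit by non-linear regression.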

[3] = target: T1, Neuronal acetylcholine receptor; alpha4/beta2; experiment: Agonist activity at human alpha4beta2 nACHR expressed in xenopus oocyte assessed as potentiation of acetylcholine-induced current by two electrode voltage clamp assay relative to acetylcholine; type: functional; outline: as §1
[4] = organism: Homo sapiens; experiment: Selectivity ratio of IC50 for human alpha7 nAChR to IC50 for human alpha4beta2 nAChR

T1 sequence (P17787 whole entry, the tested form may be a part): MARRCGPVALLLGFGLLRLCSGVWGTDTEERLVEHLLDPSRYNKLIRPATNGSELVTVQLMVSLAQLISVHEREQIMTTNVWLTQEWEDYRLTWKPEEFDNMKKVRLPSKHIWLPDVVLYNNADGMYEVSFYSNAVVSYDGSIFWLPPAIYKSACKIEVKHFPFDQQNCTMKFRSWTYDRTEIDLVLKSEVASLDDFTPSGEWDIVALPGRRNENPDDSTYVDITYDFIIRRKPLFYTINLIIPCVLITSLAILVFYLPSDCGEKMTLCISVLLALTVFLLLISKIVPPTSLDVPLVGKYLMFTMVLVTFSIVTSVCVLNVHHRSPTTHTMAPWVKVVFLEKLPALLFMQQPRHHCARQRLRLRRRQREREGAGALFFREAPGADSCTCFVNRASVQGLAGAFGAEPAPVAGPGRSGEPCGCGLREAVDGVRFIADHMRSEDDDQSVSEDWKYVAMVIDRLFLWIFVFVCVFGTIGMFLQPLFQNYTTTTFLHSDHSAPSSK
T1 sequence (P43681 whole entry, the tested form may be a part): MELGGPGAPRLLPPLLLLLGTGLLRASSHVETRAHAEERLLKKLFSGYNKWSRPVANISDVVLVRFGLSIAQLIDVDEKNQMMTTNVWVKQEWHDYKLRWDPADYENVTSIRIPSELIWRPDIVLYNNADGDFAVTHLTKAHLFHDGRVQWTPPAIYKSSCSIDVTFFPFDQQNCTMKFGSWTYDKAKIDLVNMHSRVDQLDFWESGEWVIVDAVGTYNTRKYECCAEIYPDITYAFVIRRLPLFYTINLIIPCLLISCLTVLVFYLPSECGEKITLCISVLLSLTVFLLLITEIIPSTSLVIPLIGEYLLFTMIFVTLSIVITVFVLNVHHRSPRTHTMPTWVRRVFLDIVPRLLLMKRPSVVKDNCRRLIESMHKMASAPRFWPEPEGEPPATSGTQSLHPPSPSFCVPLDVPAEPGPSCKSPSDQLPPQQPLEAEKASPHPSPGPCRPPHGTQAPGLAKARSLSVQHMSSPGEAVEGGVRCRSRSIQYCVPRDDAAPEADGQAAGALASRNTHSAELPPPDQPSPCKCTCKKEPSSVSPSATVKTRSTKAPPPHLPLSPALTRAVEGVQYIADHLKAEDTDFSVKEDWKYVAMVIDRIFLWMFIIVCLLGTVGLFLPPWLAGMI
Neuronal acetylcholine receptor subunit alpha-7, sequence (P36544 whole entry, the tested form may be a part): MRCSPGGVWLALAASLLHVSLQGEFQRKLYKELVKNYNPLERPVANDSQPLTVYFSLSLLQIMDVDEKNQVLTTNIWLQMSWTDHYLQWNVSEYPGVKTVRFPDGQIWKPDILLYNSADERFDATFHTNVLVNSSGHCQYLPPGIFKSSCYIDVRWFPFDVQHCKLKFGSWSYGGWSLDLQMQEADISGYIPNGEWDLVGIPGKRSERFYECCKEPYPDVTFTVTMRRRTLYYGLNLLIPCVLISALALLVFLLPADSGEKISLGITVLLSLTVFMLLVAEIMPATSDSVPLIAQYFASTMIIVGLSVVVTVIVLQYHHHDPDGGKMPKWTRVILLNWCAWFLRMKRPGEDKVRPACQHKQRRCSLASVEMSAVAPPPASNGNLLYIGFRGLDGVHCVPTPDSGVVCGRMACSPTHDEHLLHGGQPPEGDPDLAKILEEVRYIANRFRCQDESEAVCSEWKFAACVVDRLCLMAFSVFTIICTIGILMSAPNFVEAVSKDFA

SMILES | pEC50 [1] | EC50 [2] [µM] | EC50 ([1]; read-out: EC50) [µM] | EC50 ([1]; read-out: pEC50 (converted)) [µM] | Emax [3] [%] | Ratio IC50 [4]
CNCCc1c[nH]c2cc(Br)ccc12 | inactive | 11 |  |  |  | 
CCCc1[nH]c2ccccc2c1CCNC | inactive | 44.7 |  |  |  | 
CNCCc1c(C(C)C)[nH]c2ccccc12 | inactive |  |  |  |  | 
CCC(C)(C)c1[nH]c2ccccc2c1CCNC |  | 20.4 | 1.22 | 3.02 | 260 | 
C=CC(C)(C)c1[nH]c2cc(Br)ccc2c1CCN |  | 5.75 |  | 0.513 |  | 
C=CC(C)(C)c1[nH]c2cc(Br)ccc2c1CCNC [DESFORMYLFLUSTRABROMINE HYDROCHLORIDE] |  | 1.86 | 0.32 | 0.331 |  | 
C=CCc1[nH]c2cc(Br)ccc2c1CCNC | inactive | 29.5 |  |  |  | 
C=CC(C)(C)c1[nH]c2ccccc2c1CCNC |  | 7.76 | 6.77 | 7.24 | 250 | 
CCC(C)(C)c1[nH]c2cc(Br)ccc2c1CCNC |  | 25.7 | 0.1 | 0.138 | 290 | 190
CNCCc1c(C(C)(C)C)[nH]c2ccccc12 |  | 4.79 |  | 3.98 |  | 
CCCc1[nH]c2cc(Br)ccc2c1CCNC | inactive | 20.9 |  |  |  | 
CCC(C)c1[nH]c2ccccc2c1CCNC (racemic) | inactive | 9.77 |  |  |  | 
